Here are results for 46 compounds from ChEMBL document CHEMBL2439990, “Serendipity in drug-discovery: a new series of 2-(benzyloxy)benzamides as TRPM8 antagonists” (Bioorg Med Chem Lett, 2013).

Data set [1] concerns the target Transient receptor potential cation channel subfamily M member 8 (Homo sapiens, UniProt Q7Z2W7). Put plainly: Inhibition of human TRPM8 (unknown origin) expressed in HEK293 cells assessed as inhibition of WS12-induced Ca2+ elevation by FLIPR assay. It counts as cell-based. In outline: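 IC50 values plus modified Kb values computed from the geometric mean of agonist EC50 and slope. At least three independent experiments.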

The nature of data set [2]: Apparent intrinsic clearance in human liver microsomes. It counts as ADME, Microsome. To be noted: read-out: CLH(app). (Liver microsomes are vesicles of endoplasmic reticulum, rich in cytochrome P450 enzymes.)
The nature of data set [3]: Lipophilicity, log D of the compound at pH 7.4. The conditions noted are these: buffer. It counts as physicochemical.
Another data set is filed under the species Rattus norvegicus. Put plainly: Inhibition of rat calcium channel L-site diltiazem binding site at 10 uM.
Data set [4] in a line: Half life in DMSO/aqueous buffer assessed as N-(2-(4-(benzyloxy)-3-methoxybenzylamino)ethyl)thiophene-2-carboxamide formation. In kind it is physicochemical.

On to `CCN(C(=O)c1ccccc1-c1ccccc1)[C@@H]1CCC[C@H](N)C1` (racemic), for which the Kb in data set [1] is > 2 µM. Same read-out and setting: the same measure for `CCN(C(=O)c1cnccc1OCc1ccccc1)[C@@H]1CCC[C@H](N)C1` (racemic): > 2 µM. Take `CCN(C(=O)c1ccccc1OCc1ccc(Cl)cc1)[C@@H]1CCC[C@H](N)C1`: the microsomal CLint in data set [2] is < 10 µL/min/mg. In addition, the logD in data set [3] was 1.3. In addition, in data set [1], the IC50 came to 0.0193 µM and the Kb came out at 0.0161 µM. Take `CN(C(=O)c1ccccc1OCc1ccccc1)[C@@H]1CCC[C@H](N)C1` (racemic): in data set [1], the IC50 was found to be 3.15 µM and the Kb worked out at 3.67 µM. Turning to `CCN(C(=O)c1cccnc1OCc1ccccc1)[C@@H]1CCC[C@H](N)C1` (racemic), the Kb in data set [1] was > 2 µM.

Turning to `N[C@H]1CCC[C@@H](N(C(=O)c2ccccc2OCc2ccccc2)C2CCC2)C1` (racemic), in data set [1], the IC50 stood at 1.36 µM and the Kb was found to be 0.794 µM.

As for `CCN(C(=O)c1ccccc1OCc1ccccc1)[C@@H]1CC[C@H](N)C1` (racemic), the Kb in data set [1] was > 5 µM. Consider `CCN(C(=O)c1ccccc1OCc1ccccc1C)[C@H]1CCC[C@@H](N)C1`, for which, in data set [1], the half-inhibitory concentration (IC50) was found to be 0.291 µM and the Kb was determined as 0.246 µM.

With `CCN(C(=O)c1ccccc1OCc1ccccc1)[C@@H]1CCC[C@H](NC(C)=O)C1` (racemic), in data set [1], the Kb was > 5 µM. For `CCN(C(=O)c1ccncc1OCc1ccccc1)[C@@H]1CCC[C@H](N)C1` (racemic), in data set [1], the Kb was > 2 µM. On to `CCN(C(=O)c1ccccc1OCc1ccccc1Cl)[C@@H]1CCC[C@H](N)C1`, for which, in data set [1], the concentration for half-maximal inhibition (IC50) worked out at 0.0299 µM and the Kb turned out to be 0.013 µM. Take `CCN(C(=O)c1ccccc1OCc1ccccc1)C1CCNCC1`: the Kb in data set [1] was > 5 µM. With `CCCCN(C(=O)c1ccccc1OCc1ccccc1)[C@@H]1CCC[C@H](N)C1` (racemic), in data set [1], the IC50 was found to be 1.4 µM and the Kb was determined as 1.56 µM. On to `CN(C(=O)c1ccccc1OCc1ccccc1)[C@@H]1CCNC1`, for which, in data set [1], the Kb is > 10 µM. With `COc1ccc(NC(=O)[C@@H]2C[C@H](C)CC[C@H]2C(C)C)cc1` [ACOLTREMON], in data set [1], the concentration for a half-maximal effect (EC50) was 0.04 µM. Consider `CCN(C(=O)c1ccccc1OCc1ccccc1F)[C@@H]1CCC[C@H](N)C1`, for which the microsomal CLint in data set [2] is < 8 µL/min/mg. This compound also displayed a logD in data set [3] of 0.7. For the same compound, in data set [1], the IC50 turned out to be 0.0211 µM and the Kb was found to be 0.0178 µM. For `NC1CCN(C(=O)c2ccccc2OCc2ccccc2)C1` (configuration not stated), the Kb in data set [1] is > 10 µM. As to `CCN(C(=O)c1ccccc1OCc1ccccc1)[C@@H]1CCC[C@H](N)C1`, the inhibition in the data set filed under Rattus norvegicus worked out at 61%. The microsomal CLint in data set [2] was < 8 µL/min/mg. In addition, the logD in data set [3] was found to be 0.6. In addition, in data set [1], the IC50 was 0.0762 µM and the Kb is 0.0563 µM. Take `N[C@H]1CCC[C@@H](N(CC2CC2)C(=O)c2ccccc2OCc2ccccc2)C1` (racemic): in data set [1], the IC50 came out at 0.593 µM and the Kb amounted to 0.665 µM. As to `COc1cc(CN(CCN)C(=O)O[C@@H](C)c2ccccc2)ccc1OCc1ccccc1`, the Kb in data set [1] worked out at 0.0078 µM. On the same count and under the same terms, the same measure for `CCN(C(=O)c1ccccc1OCc1ccccc1)C1CCNC1` (configuration not stated): > 5 µM. As to `CCN(C(=O)c1ccccc1OCc1ccccc1C)[C@@H]1CCC[C@H](N)C1`, in data set [1], the IC50 is 0.0151 µM and the Kb was 0.0127 µM. With `O=C(c1ccccc1OCc1ccccc1)N1C[C@H]2CNC[C@H]2C1`, the Kb in data set [1] was > 10 µM. The same measure, in the same setting: the same measure for `CCN(C(=O)c1ccccc1OCC(C)C)[C@@H]1CCC[C@H](N)C1` (racemic): > 2 µM. Turning to `NCCN(Cc1cccs1)C(=O)c1ccccc1OCc1ccccc1`, the microsomal CLint in data set [2] was 149 µL/min/mg. This compound also had a logD in data set [3] of 1.6. Further, in data set [1], the IC50 came to 1.24 µM and the Kb turned out to be 0.443 µM.

Regarding `COc1cc(CN(CCN)C(=O)c2cccs2)ccc1OCc1ccccc1`, the t1/2 in data set [4] was < 2 h. The Kb in data set [1] came to 0.0084 µM. Take `CCN(C(=O)c1ccccc1COc1ccccc1)[C@@H]1CCC[C@H](N)C1` (racemic): in data set [1], the Kb worked out at 0.28 µM. With `CCN(C(=O)c1ccccc1OCc1cccc(C#N)c1)C1CCCC(N)C1` (racemic), in data set [1], the IC50 worked out at 0.493 µM and the Kb worked out at 0.491 µM. In the case of `CCN(C(=O)c1ccccc1OCc1ccccc1F)[C@H]1CCC[C@@H](N)C1`, in data set [1], the IC50 came to 0.435 µM and the Kb amounted to 0.367 µM. As for `CCN(C(=O)c1ccccc1OCc1ccccc1C#N)C1CCCC(N)C1` (racemic), in data set [1], the IC50 came out at 1.85 µM and the Kb amounted to 1.25 µM. As to `O=C(c1ccccc1OCc1ccccc1)N1CCNCC1`, the Kb in data set [1] was > 10 µM. With `CCCN(C(=O)c1ccccc1OCc1ccccc1)[C@@H]1CCC[C@H](N)C1` (racemic), in data set [1], the IC50 stood at 1.23 µM and the Kb came out at 1.43 µM. For `CCN(C(=O)c1ccccc1OCc1ccc(Cl)cc1)[C@H]1CCC[C@@H](N)C1` the same measures were 0.254 µM and 0.214 µM.

Regarding `CCN(C(=O)c1ccccc1OCc1ccc(C#N)cc1)C1CCCC(N)C1` (racemic), in data set [1], the concentration for half-maximal inhibition (IC50) came to 6.78 µM and the Kb worked out at 4.59 µM. Consider `O=C1NC(c2cccc([N+](=O)[O-])c2)=CCN1c1ccccc1O` [ICILLIN], for which the EC50 in data set [1] is 0.3 µM. Regarding `NN1CCN(C(=O)c2ccccc2OCc2ccccc2)CC1`, in data set [1], the Kb is > 10 µM. On the same count and under the same terms, then `CCN(C(=O)c1ccccc1OCc1ccccc1)[C@@H]1CCC[C@@H](N)C1` (racemic), with 1.4 µM. Consider `CCN(C(=O)c1ccccc1OCc1ccccc1)[C@@H]1CC[C@@H](N)C1` (racemic), for which the Kb in data set [1] came to 2.6 µM. With `CCN(C(=O)c1ccccc1OCc1ccccc1Cl)[C@H]1CCC[C@@H](N)C1`, in data set [1], the IC50 turned out to be 0.0854 µM and the Kb is 0.072 µM. Take `CCN(C(=O)c1ccccc1OCc1ccccc1)[C@H]1CCC[C@@H](N)C1`: the Kb in data set [1] was 1.13 µM. On the same count and under the same terms, then `CCN(C(=O)c1ccccc1OCc1ccccc1)C1CCCNC1` (configuration not stated), with 4.86 µM. For the compound `CC(C)N(C(=O)c1ccccc1OCc1ccccc1)[C@@H]1CCC[C@H](N)C1` (racemic), in data set [1], the IC50 worked out at 8.78 µM and the Kb was 5.13 µM. For `CCN(C(=O)c1ccccc1Cc1ccccc1)[C@@H]1CCC[C@H](N)C1` (racemic), the Kb in data set [1] was > 2 µM. `CCN(C(=O)c1ccccc1OCc1cccc(Cl)c1)C1CCCC(N)C1` (racemic): in data set [1], the IC50 was determined as 0.0969 µM and the Kb came to 0.0966 µM. For the compound `CCN(C(=O)c1ccccc1OCc1ccccc1)C1CCCC(N)C1` (racemic), the Kb in data set [1] was < 0.1 µM.

For the compound `N[C@H]1CCC[C@@H](N(C(=O)c2ccccc2OCc2ccccc2)C2CC2)C1` (racemic), in data set [1], the IC50 came out at 2.01 µM and the Kb was 2.25 µM.

As usually defined, the logD is the decadic logarithm of the distribution of all forms, ionised or not, between an organic phase and buffer at a given pH. A low value points to lower lipophilicity. What is called IC50 is the point on the concentration scale where inhibition reaches its midpoint. The EC50 is the midpoint of the concentration-response curve. One may read the inhibition as the drop in the measured response relative to a control, in per cent.
